Here are results for 49 molecules from ChEMBL document CHEMBL5346944, “Development of a 2,4-Diaminothiazole Series for the Treatment of Human African Trypanosomiasis Highlights the Importance of Static-Cidal Screening of Analogues” (J Med Chem, 2023).

Structures are written as SMILES.

A short description of series [1]: Metabolic stability in CD1 mouse liver microsomes assessed as intrinsic clearance by UPLC-MS/MS analysis. Format: ADME. The procedure, abridged: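 Compound at 0.5 μM incubated with female CD1 mouse liver microsomes (0.5 mg mL-1, 50 mM potassium phosphate pH 7.4). Reaction started with excess NADPH. Aliquots taken at 0, 3, 6, 9, 15, 30 min and quenched in acetonitrile with internal standard, then analysed by UPLC-MS/MS.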

A short description of series [2]: Antiproliferative activity against human MRC5 cells in presence of 5% Co2 incubated for 69 hrs followed by resazurin addition further incubated for 4 hrs. Format: toxicity, cell-based.
Series [3] can be described thus: Kinetic aqueous solubility of the compound in DMSO by laser nephelometry. The format is physicochemical. The note with it: read-out: Kinetic_solubility.
Series [4] in a line: Selectivity index, ratio of EC50 for human MRC-5 cells to EC50 for bloodstream-form Trypanosoma brucei. The format is toxicity. The note with it: read-out: Selectivity Index.
For series [5], the system named is Trypanosoma brucei. The series is described as follows: Antiparasitic activity against bloodstream-form Trypanosoma brucei in presence of 5% Co2 incubated for 69 hrs followed by resazurin addition further incubated for 4 hrs. The format is functional, organism-based. On the technique in general: Alamar Blue is a resazurin reagent that responds to reducing activity.

A short description of series [6]: Metabolic stability in human liver microsomes assessed as intrinsic clearance by UPLC-MS/MS analysis. The format is ADME. (In general: Liver microsomes are vesicles of endoplasmic reticulum, rich in cytochrome P450 enzymes.)
The nature of series [7]: Selectivity ratio of IC50 for inhibition of Trypanosoma brucei GSK3 to EC50 for antiparasitic activity against bloodstream-stage Trypanosoma brucei. The format is toxicity.
Series [8] concerns Trypanosoma brucei. The series is described as follows: Antiparasitic activity against bloodstream-stage Trypanosoma brucei measured after 73 hrs by resazurin assay. Format: functional, organism-based.

`Nc1nc(Nc2ccccc2)sc1C(=O)c1ccc(F)cc1`: the CLH in series [1] worked out at 7.3 mL/min/g.

As usually defined, the EC50 is the midpoint of the concentration-response curve. As to `CC(OCC(=O)c1sc(Nc2ccc3c(c2)OC(F)(F)O3)nc1N)C(F)(F)F` (centres undefined), the EC50 at 69 h in series [2] was found to be 50 µM. Besides, in series [1], the CLH stood at 5 mL/min/g. For the same molecule, the solubility kinetic in series [3] was over 100 µg/mL.

In the case of `CC(C)(C)OCC(=O)c1sc(Nc2ccc(F)c(F)c2)nc1N`, the EC50 at 69 h in series [2] is 50 µM.

In the case of `Nc1nc(NC2CCCCC2)sc1C(=O)c1ccccc1F`, the EC50 at 69 h in series [2] was determined as 2 µM. Besides, the CLH in series [1] amounted to 9.7 mL/min/g.

For the molecule `CCOCC(=O)c1sc(Nc2ccc(F)c(F)c2)nc1N`, the EC50 at 69 h in series [2] was found to be 50 µM.

`Nc1nc(Nc2ccc(F)c(F)c2)sc1C(=O)COC1CC(F)(F)C1(F)F` (centres undefined): the CLH in series [1] is 5.2 mL/min/g.

On to `Nc1nc(NC2CCCCC2)sc1C(=O)C1CCC1`, for which the selectivity ratio in series [4] is 5. For the same molecule, in series [1], the CLH came to 21 mL/min/g.

For `COC(C)(C)CC(=O)c1sc(Nc2ccc(F)c(F)c2)nc1N`, the EC50 at 69 h in series [2] turned out to be 50 µM. The CLH in series [1] was 6.1 mL/min/g.

For `C[C@@H]1CN(CC(=O)c2sc(Nc3ccc(F)c(F)c3)nc2N)C[C@H](C)O1`, the selectivity ratio in series [4] was 1000. Besides, the EC50 at 69 h in series [2] was found to be 50 µM. Moreover, the CLH in series [1] turned out to be 8.1 mL/min/g. Also, in the series on Trypanosoma brucei [5], the EC50 is 0.05 µM.

With `CC(C)(C)CC(=O)c1sc(Nc2ccc(F)c(F)c2)nc1N`, the CLH in series [1] came out at 4.6 mL/min/g.

Regarding `Nc1nc(Nc2ccc(F)c(F)c2)sc1C(=O)CCN1CCOCC1`, the CLH in series [1] amounted to 1.2 mL/min/g.

Regarding `Nc1nc(Nc2ccc(F)c(F)c2)sc1C(=O)CN1CCCC1C(F)(F)F` (centres undefined), in series [1], the CLH was determined as 26 mL/min/g.

With `CC(C)CC(=O)c1sc(Nc2ccc(F)c(F)c2)nc1N`, the CLH in series [1] was determined as 5.9 mL/min/g; in series [6], 3.2 mL/min/g.

Regarding `Nc1nc(NC2CCCCC2)sc1C(=O)c1ccc(OC(F)F)cc1`, the selectivity ratio in series [4] came to 267. Besides, the CLH is 2.9 mL/min/g in series [1] and 0.8 mL/min/g in series [6].

Turning to `Nc1nc(Nc2ccc(F)c(F)c2)sc1C(=O)CN1C[C@H]2CC[C@@H](C1)O2`, the EC50 at 69 h in series [2] amounted to 50 µM. In addition, the CLH in series [1] amounted to 8.8 mL/min/g.

For the molecule `Nc1nc(Nc2ccc(F)c(F)c2)sc1C(=O)CN1C[C@@H]2C[C@H]1CO2`, in series [2], the EC50 at 69 h was 50 µM. In series [1], the CLH turned out to be 4.1 mL/min/g.

Regarding `CC(OCC(=O)c1sc(Nc2ccc(Cl)cc2)nc1N)C(F)(F)F` (centres undefined), the EC50 at 69 h in series [2] worked out at 50 µM. In series [1], the CLH came out at 5.3 mL/min/g. In addition, the solubility kinetic in series [3] was over 100 µg/mL.

Turning to `Nc1nc(Nc2ccc(F)c(F)c2)sc1C(=O)COC(CF)CF`, the EC50 at 69 h in series [2] amounted to 50 µM.

As to `CC(C)(C)C(=O)c1sc(NC2CCCCC2)nc1N`, the CLH in series [1] is 2.5 mL/min/g. The “Ratio IC50/EC50” value in series [7] came out at 70. The molecule also returned an EC50 in the series on Trypanosoma brucei [8] of 0.26 µM.

For the molecule `Nc1nc(Nc2ccc(F)c(F)c2)sc1C(=O)COC1CCC1`, the EC50 at 69 h in series [2] is 50 µM. The CLH in series [1] came to 9 mL/min/g.

As for `CC(C)OCCC(=O)c1sc(Nc2ccc(F)c(F)c2)nc1N`, the EC50 at 69 h in series [2] is 50 µM.

Turning to `CC(C)OCC(=O)c1sc(Nc2ccc(F)c(F)c2)nc1N`, in series [2], the half-maximal effective concentration (EC50) at 69 h was found to be 50 µM. Moreover, the CLH in series [1] is 9.3 mL/min/g.

For the molecule `Nc1nc(NC2CCCCC2)sc1C(=O)c1ccncc1`, the CLH in series [1] was determined as 4.1 mL/min/g.

With `Nc1nc(NC2CCCCC2)sc1C(=O)c1ccc(C(F)(F)F)cc1`, the CLH in series [1] was found to be 1.4 mL/min/g.

On to `Nc1nc(Nc2ccccc2)sc1C(=O)c1ccccc1`, for which the results for the CLH in series [1] and in series [6] were 12 mL/min/g and under 0.5 mL/min/g, respectively.

As for `COc1ccc(Nc2nc(N)c(C(=O)COC(C)C(F)(F)F)s2)cn1` (centres undefined), in series [2], the EC50 at 69 h was found to be 50 µM. For the same molecule, in series [1], the CLH worked out at 9 mL/min/g. Besides, the solubility kinetic in series [3] is over 100 µg/mL.

On to `Nc1nc(NC2CCCCC2)sc1C(=O)c1ccc(F)cc1`, for which, in series [1], the CLH was 4.9 mL/min/g.

Consider `Nc1nc(Nc2ccc(F)c(F)c2)sc1C(=O)CN1CCCCC1`, for which the CLH in series [1] is 7.7 mL/min/g.

Turning to `CC(C)CC(=O)c1sc(Nc2ccc(F)cc2)nc1N`, the CLH in series [1] came out at 8 mL/min/g.

As for `Nc1nc(Nc2ccc(F)c(F)c2)sc1C(=O)CN1CCC(F)(F)CC1`, in series [1], the CLH is 9.3 mL/min/g.

Turning to `CC(OCC(=O)c1sc(Nc2ccc(C(F)(F)F)nc2)nc1N)C(F)(F)F` (centres undefined), the 50% effective concentration (EC50) at 69 h in series [2] amounted to 50 µM.

As for `Nc1nc(NC2CCCCC2)sc1C(=O)C1CCCCC1`, the CLH in series [1] came out at 8.9 mL/min/g.

Regarding `Nc1nc(NC2CCCCC2)sc1C(=O)c1ccc(F)c(F)c1`, the CLH in series [1] is 12 mL/min/g.

Regarding `Nc1nc(NC2CCCCC2)sc1C(=O)c1ccc(F)cc1F`, the CLH in series [1] was found to be 6.5 mL/min/g.

With `COC(C)(C)C(=O)c1sc(NC2CCCCC2)nc1N`, in series [1], the CLH was 3.8 mL/min/g.

Consider `CC(OCC(=O)c1sc(Nc2ccn(C)n2)nc1N)C(F)(F)F` (centres undefined), for which, in series [1], the CLH stood at 10.8 mL/min/g.

`CC1CCCN1CC(=O)c1sc(Nc2ccc(F)c(F)c2)nc1N` (centres undefined): the EC50 at 69 h in series [2] is 50 µM. In series [1], the CLH stood at 5.2 mL/min/g.

With `Nc1nc(NC2CCCCC2)sc1C(=O)c1ccccc1C(F)(F)F`, the CLH in series [1] worked out at 14 mL/min/g.

For `CC(OCC(=O)c1sc(Nc2cccc(OC(F)F)c2)nc1N)C(F)(F)F` (centres undefined), the selectivity ratio in series [4] was 2500. Also, the EC50 at 69 h in series [2] worked out at 50 µM. Also, in series [3], the solubility kinetic was over 100 µg/mL. The EC50 with Trypanosoma brucei [5] was found to be 0.02 µM.

On to `CC(OCC(=O)c1sc(Nc2ccc(F)c(F)c2)nc1N)C(F)(F)F` (centres undefined), for which the EC50 at 69 h in series [2] was 50 µM. Also, the CLH in series [1] was 7.4 mL/min/g.

`Nc1nc(NC2CCCC(O)C2)sc1C(=O)c1c(F)cccc1F` (centres undefined): in series [1], the CLH was found to be 1.8 mL/min/g.

`Nc1nc(NC2CCCCC2)sc1C(=O)c1cc(F)cc(F)c1`: the CLH in series [1] was 3.6 mL/min/g.

On to `Nc1nc(NC2CCCCC2)sc1C(=O)c1c(Cl)cccc1Cl`, for which the CLH in series [1] is 4.1 mL/min/g.

As for `CC(OCC(=O)c1sc(Nc2ccc(C(F)(F)F)cc2)nc1N)C(F)(F)F` (centres undefined), in series [1], the CLH amounted to 2.3 mL/min/g. Besides, the solubility kinetic in series [3] is over 100 µg/mL.

With `Nc1nc(Nc2ccc(F)c(F)c2)sc1C(=O)CN1CCCC1`, in series [1], the CLH was 2.1 mL/min/g.

Consider `CC(C)C(=O)c1sc(NC2CCCCC2)nc1N`, for which the CLH in series [1] was determined as 0.5 mL/min/g.

As for `Nc1nc(Nc2ccc(F)c(F)c2)sc1C(=O)CN1CCOCC1`, in series [4], the selectivity ratio was 2000. Moreover, the EC50 at 69 h in series [2] turned out to be 50 µM. Further, the CLH in series [1] is 4.7 mL/min/g.

For `Nc1nc(Nc2ccc(F)c(F)c2)sc1C(=O)CN1CCCC(F)(F)C1`, the CLH in series [1] is 33 mL/min/g.

`O=C(c1cnc(NC2CCCCC2)s1)C1CCCCC1`: the CLH in series [1] worked out at 15 mL/min/g.
